Source: PubChem BioAssay (several laboratories)
Most compounds without a hit are left out; they make up all but 3.9% or so of the library.
CRFBP-R2 block – CRF-BP/CRF-R2 complex antagonism; HEK293 CRF-R2/CRF-BP, CRF-induced calcium fluorescence; inhibition, % at 11.8 µM; hit rate 0.59% among 350,000; AID 588475;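 active = inhibition of the ligand-induced calcium signal above about 50% at the single tested concentration, limit read from the data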
TAAR1 antagonist – human TAAR1 antagonism; inhibition, % at 3 µM; hit rate 1.5% among 360,000; CHO RD-HGA16 TAAR1, Fluo-8 calcium fluorescence, antagonist; AID 624466; Q96RJ0;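 active = inhibition above a per-plate cutoff, the mean inhibition of test compounds on that plate plus 3 SD, cut at about 49% in these data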;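 also: 0% = DMSO plus EC80 beta-PEA response and 100% = DMSO alone without agonist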
Target sequence (Q96RJ0 whole entry, looked up): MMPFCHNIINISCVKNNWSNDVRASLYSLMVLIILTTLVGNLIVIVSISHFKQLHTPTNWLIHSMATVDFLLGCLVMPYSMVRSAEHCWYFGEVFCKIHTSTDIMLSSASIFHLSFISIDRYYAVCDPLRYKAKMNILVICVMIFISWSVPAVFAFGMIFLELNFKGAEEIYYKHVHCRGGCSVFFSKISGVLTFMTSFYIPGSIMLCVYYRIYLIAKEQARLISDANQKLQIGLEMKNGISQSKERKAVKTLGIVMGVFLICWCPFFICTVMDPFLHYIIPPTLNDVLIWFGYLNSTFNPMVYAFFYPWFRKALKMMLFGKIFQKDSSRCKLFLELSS
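Assay system: RD-HGA16 CHO cells with stable hTAAR1 and Gα16 / Reagent: EC80 β-phenethylamine stimulus / Doses: 3 µM, single point / Timing: dye loading 75 min at 37 °C, then 30 min room temperature / Measured by: Fluo-8 intracellular calcium dye fluorescence, real-time kinetic reads / Controls: vehicle wells and EC80 agonist wells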
TMEM16A act – activators or potentiators of mouse TMEM16A chloride channel | Q8BHY3 | HEK293 TMEM16A/YFP-H148Q/I152L, iodide quench fluorescence; hits give low values | B-score at 10 µM | hit rate 0.3% among 340,000 | AID 623877;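 active = fluorescence-ratio B-score plate-corrected deviation score at least 3 library SD below zero, with starting fluorescence score within 5 deviations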;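 also: channel opened by trigger with iodide after compound preincubation; score built on the fluorescence ratio of max minus min over baseline; more negative score means more quench and so TMEM16A activation or potentiation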
TAAR1 ag – human TAAR1 agonism; Q96RJ0; CHO RD-HGA16 TAAR1, Fluo-8 calcium fluorescence; vehicle wells 0%, saturating PEA agonist 100%; activation, % at 3 µM; hit rate 0.99% among 360,000; AID 624467;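 active = activation above the mean activation of all test compounds in the run plus 3 SD, cut at about 38% in these data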
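System: CHO RD-HGA16 cells carrying human TAAR1 plus Gα16; Incubation: 17-24 h seeding, 75 min 37 °C dye, 30 min RT; Measured by: Fluo-8 fluorescence, 5 s baseline then 140 s kinetic read; Control set: DMSO and PEA EC100; Replication: single well for each compound.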
TMEM16A inh – inhibitors of mouse TMEM16A calcium-activated chloride channel; Q8BHY3; HEK293 TMEM16A/YFP iodide influx fluorescence, ionomycin; normalized B-score (activity score, 25-100; higher = stronger inhibition) at 10 µM; hit rate 1.2% among 310,000;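 active = ratio plate-corrected score three or more library SD toward inhibition, starting fluorescence score within five deviations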;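 also: score derived from kinetic fluorescence span divided by baseline fluorescence per well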
CRFR2-BP ag – agonists of human CRF-binding protein/CRF-R2 receptor complex | HEK293 CRF-R2/CRF-BP, calcium dye fluorescence (FLIPR); percent of saturating CRF peptide response | activation, % at 13.2 µM | hit rate 0.46% among 350,000;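 active = activation of at least 50%, plus an integration ratio under a set limit after plate pattern correction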;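 also: plate controls were neutral control wells without compound for no effect and CRF at EC100 for full effect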
TMEM16A reconf – reconfirmed blocker of mouse TMEM16A calcium-activated chloride channel. shares compounds with TMEM16A inh. HEK293 TMEM16A/YFP-H148Q, iodide quench fluorescence; ionomycin added to raise cell calcium. inhibition, % at 10 µM. hit rate 39% among 2,300. AID 652189;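 active = mean duplicate percent inhibition, scaled so buffer wells are 0 and the reference blocker 100, over three buffer SD above buffer mean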
HEK293 Ca mobil – alters calcium mobilization in TMEM16A HEK293 cells, counter-screen; shares compounds with TMEM16A inh; TMEM16A/YFP HEK293, Fluo4 calcium mobilization; calcium response (% of ionomycin), % at 10 µM; hit rate 2% among 2,300; AID 652231;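 active = duplicate-averaged calcium signal over 20% of the ionomycin maximum, relative to buffer baseline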;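 also: each well's signal is peak minus trough fluorescence divided by its pre-addition baseline; 0% = buffer wells and 100% = ionomycin wells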
Parental YFP cnt – counter-screen for TMEM16A inhibitors: effect in parental YFP-HEK293 cells. shares compounds with TMEM16A inh. AID 652233. 2,300 tested, under 10 active. YFP ratio F(max-min)/F0 at 10 µM. iodide YFP quench, ionomycin;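 active = yellow fluorescent protein signal ratio exceeding the buffer control mean by over 5 SD of those controls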;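 also: ratio is mean of duplicate wells from kinetic YFP trace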
ClC-1 rat inh – selectivity of TMEM16A inhibitors: inhibition of rat ClC-1 chloride channel. CHO ClC-1-YFP, iodide influx fluorescence quench; iodide control reads 0, buffer control 100. ratio percent, % at 10 µM. 2,300 tested, under 10 active. shares compounds with TMEM16A inh;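 active = duplicate-mean ratio percent above the mean of iodide-only control wells, which defines zero, plus 5 of their SD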;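 also: higher percent means stronger block of ClC-1 iodide influx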
* marks the source's active call; other numbers are inactive results; i = inactive; nt = not tested or not shown.

SMILES	CRFBP-R2 block	TAAR1 antagonist	TMEM16A act	TAAR1 ag	TMEM16A inh	CRFR2-BP ag	TMEM16A reconf	HEK293 Ca mobil	Parental YFP cnt	ClC-1 rat inh
Cc1ccc(S(=O)(=O)/N=C2\C=C(Nc3ccc(O)cc3)C(=O)c3ccccc32)cc1	22	nt	i	nt	nt	-1	nt	nt	nt	nt
Cc1ccc(CN(c2ccc(C(=O)NCc3cccnc3)cc2)S(C)(=O)=O)cc1	1	9	i	12	i	-1	nt	nt	nt	nt
CCO[C@H]1OC(C(=O)N2CCCCCCC2)=C[C@@H](c2csc3ccccc23)[C@@H]1CCCO	-12	9	i	13	i	2	nt	nt	nt	nt
CC(Cc1cccs1)NC(=S)Nc1ccc(Cl)cc1 (stereo not given)	18	12	i	13	25*	7	38%*	i	-1.2	-15
COC(=O)C1=CN(Cc2ccccc2)C=C(C(=O)OC)C1c1cc(F)ccc1F	29	5	i	2	i	-1	i	i	-1.1	-6
Cc1nnc(SCc2cnc(-c3ccc(C(C)C)cc3)s2)n1C	17	-39	i	2	100*	-1	24%*	i	-0.93	4
CCOC(=O)N1CCN(Cc2nc(-c3cccc(C)c3)no2)CC1	-5	-2	i	9	100*	0	i	i	-1.1	-14
CCOC(=O)/C(=C\c1ccc(Cl)cc1)c1nc2sc(C)c(C)c2c(=O)[nH]1	-48	92*	i	14	25*	3	19%*	i	-1	-12
Fc1ccccc1N1CCN(c2nc3ccccc3n3nnnc23)CC1	19	2	i	17	i	1	i	i	-0.89	-6
N#CC1(Cc2ccccc2Cl)c2ccccc2C=CN1C(=O)c1ccccc1 (stereo not given)	-15	5	i	1	25*	0	i	i	-1.2	-9
N#CCN(N=Nc1ccccc1)c1ccccc1	3	-8	i	-1	i	0	nt	nt	nt	nt
c1ccc2c(c1)[nH]c1c(N3CCSCC3)ncnc12	-1	13	i	16	25*	0	28%*	i	-0.88	-20
COc1cccc(C2C3=C(N=c4s/c(=C\c5cccc(O)c5)c(=O)n42)c2ccccc2CC3)c1OC (stereo not given)	-14	23	i	4	i	2	nt	nt	nt	nt
Clc1ccc(/C=C/c2nc3ccccc3[nH]2)cc1	33	13	i	16	i	-3	nt	nt	nt	nt
O=C(O)CC1=C(O)C(=O)N(c2ccccc2)C1c1ccccc1 (stereo not given)	-3	9	i	4	i	1	nt	nt	nt	nt
C(=C\c1ccccc1)/CN1CCN(c2ncnc3c2oc2ccccc23)CC1	-27	19	i	7	100*	1	34%*	i	-1	-22
COc1ccc(-c2cn(Cc3ccc(C(=O)c4ccccc4)cc3)nn2)cc1	35	33	nt	14	25*	4	27%*	i	-0.86	-16
Cc1ccc(S(=O)(=O)N(C)CC(=O)Oc2ccc(-c3nnco3)cc2)cc1	10	-17	i	-1	i	-2	nt	nt	nt	nt
Cc1ccc(OCC(=O)Nc2c3c(nn2C(C)(C)C)CS(=O)(=O)C3)cc1	-6	8	i	0	i	0	nt	nt	nt	nt
COc1ccc(NC(=O)c2csc(Cc3ccccc3)n2)cc1	16	1	i	4	25*	0	i	i	-1.1	-4
CN(C)c1ccc2c(O)cc(=O)n(C)c2c1	13	2	i	15	100*	-1	i	i	-1.1	-6
Cc1ccc(Cl)cc1N1CCN(C(=O)c2cc3c(=O)n(C)c4ccccc4c3n2C)CC1	1	-8	i	-1	100*	0	29%*	i	-1.1	-36
Cc1nc(C)c(-c2ccc(SCC(=O)Nc3ccc(F)cc3F)nn2)s1	2	-26	i	3	25*	1	i	i	-1.1	-2
COc1cccc(-c2c(C(=O)N/N=C/c3sccc3C)nnn2-c2nonc2N)c1	-18	37	i	20	i	0	nt	nt	nt	nt
COc1ccc(S(=O)(=O)N2CCCCCC2)cc1NC(=O)CCCOc1ccccc1	2	15	i	3	nt	1	nt	nt	nt	nt
SMILES	CRFBP-R2 block	TAAR1 antagonist	TMEM16A act	TAAR1 ag	TMEM16A inh	CRFR2-BP ag	TMEM16A reconf	HEK293 Ca mobil	Parental YFP cnt	ClC-1 rat inh
COc1ccccc1-c1ccc(SCc2ccc(F)cc2)nn1	36	-10	i	8	100*	-3	i	i	-0.99	-14
COc1cc(NC(=S)NCCc2ccccc2)c(OC)cc1NC(=O)C(C)C	6	-8	i	12	i	-1	nt	nt	nt	nt
C=CCn1c(SCC(=O)c2cccs2)nc2sc(CC)cc2c1=O	13	37	i	13	100*	0	64%*	i	-0.92	-16
CC1=CC(C)(C)N(S(=O)(=O)c2ccc(C)cc2)c2ccc(C)cc21	30	14	i	6	25*	4	i	i	-1.2	-12
CCOc1ccc(S(=O)(=O)N2c3ccccc3CC2C)cc1 (stereo not given)	34	4	i	21	100*	2	i	i	-1.1	-8
O=C(/C=C/c1cccs1)Nc1ccncc1	-11	-7	i	4	i	-2	nt	nt	nt	nt
CCOC(=O)Cc1csc(SCC(=O)Nc2cccc(Cl)c2)n1	-2	25	i	9	100*	-3	26%*	i	-0.92	-17
Cc1ccc(S(=O)(=O)N(C)CC(=O)N(C)CCOc2ccccc2)cc1	5	-6	nt	1	nt	1	nt	nt	nt	nt
